# Experimental data as given in ChEMBL document CHEMBL3352032, “Antiplasmodial activity of new 4-aminoquinoline derivatives against chloroquine resistant strain” (Bioorg Med Chem, 2014).
# How the values were obtained:
# Plasmodium falciparum [1] = assay: Antiplasmodial activity against chloroquine-sensitive Plasmodium falciparum 3D7 after 72 hrs by SYBR Green-1 staining-based fluorescence assay; type: functional, organism-based; settings: 3D7, 72 h
# Outline: (§1)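 Compounds were dissolved in DMSO as 10 mM stocks and two-fold serially diluted. Dilutions were incubated with a 1.0% parasitized cell suspension at 0.8% parasitemia, using an asynchronous culture with more than 80% ring stages. Incubation was 72 h at 37 °C in 5% CO2/air. Lysis buffer with 2x SYBR Green-1 was then added for 1 h at 37 °C, and fluorescence (RFU) was read at 485±20 nm.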
# Plasmodium falciparum [2] = assay: Antiplasmodial activity against chloroquine-resistant Plasmodium falciparum K1 after 72 hrs by SYBR Green-1 staining-based fluorescence assay; type: functional, organism-based; settings: K1, 72 h; outline: as §1
# Plasmodium falciparum [3] = assay: Resistance index, ratio of IC50 for chloroquine-resistant Plasmodium falciparum K1 to IC50 for chloroquine-sensitive Plasmodium falciparum 3D7; type: functional
# Outline: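 The index is the IC50 against K1 divided by the IC50 against 3D7. Both IC50s come from the 72 h SYBR Green-1 fluorescence assay: two-fold serial dilutions from 10 mM DMSO stocks, 1.0% parasitized cells at 0.8% parasitemia (>80% rings), 37 °C, 5% CO2.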
# [4] = Selectivity index, ratio of CC50 for African green monkey Vero cells to IC50 for Plasmodium falciparum; type: functional
# Outline: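 Vero cells exposed to compound dilutions for 72 h; cytotoxicity read by MTT, CC50 by nonlinear regression of dose-response curves. Antiplasmodial IC50 from P. falciparum asynchronous culture (>80% rings, 0.8% parasitemia, 1% hematocrit suspension), twofold serial dilutions, 72 h at 37 °C, 5% CO2, SYBR Green I fluorescence. SI = CC50/IC50.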
# [5] = Association constant, log K of the compound in aqueous DMSO at pH 7.5 assessed as complex formation by UV spectrophotometry; type: physicochemical; settings: buffer
# Outline: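 Spectrophotometric titration of hematin with compound in 40% aqueous DMSO, 20 mM HEPES, pH 7.5, 25 °C; hematin monomeric under these conditions. Association constant fitted for 1:1 compound:hematin complex. Means ± SD from at least three experiments in duplicate.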
# [6] = Inhibition of beta-hematin formation assessed as inhibition of hemozoin formation by UV spectrophotometry; type: physicochemical
# Outline: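 β-Hematin polymerization induced by 1-oleoyl-rac-glycerol, read at 405 nm by UV spectrophotometry. Triplicate values expressed as percent inhibition relative to drug-free hemozoin formation. IC50 in millimolar equivalents of compound relative to hemin, from sigmoidal dose-response non-linear regression. Means ± SD from at least three experiments in duplicate.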
Structure (SMILES),IC50 (Plasmodium falciparum [1]) [nM],IC50 (Plasmodium falciparum [2]) [nM],Ratio IC50 (Plasmodium falciparum [3]),Ratio CC50/IC50 [4],log K [5],IC50 [6] [mMequiv],inhibition (INH) [6]
C[C@H](Nc1ccnc2cc(Cl)ccc12)C(=O)N1CCN(C)CC1,73.8,207,2.79,2900,5.36,0.1677,Dose-dependent effect
CN1CCN(C(=O)CC[C@H](Cc2ccccc2)Nc2ccnc3cc(Cl)ccc23)CC1,11.5,71.2,6.18,11350,5.32,0.1961,Dose-dependent effect
CCN(CC)CCCNC(=O)[C@H](C)Nc1ccnc2cc(Cl)ccc12,82.6,> 500,>6.05,2585,5.27,0.2145,Dose-dependent effect
CN1CCN(C(=O)CNc2ccnc3cc(Cl)ccc23)CC1,149,177,1.18,1566,7.34,0.1915,Dose-dependent effect
CN1CCN(C(=O)[C@H](Cc2c[nH]c3ccccc23)Nc2ccnc3cc(Cl)ccc23)CC1,223,262,1.17,392,6.36,0.3302,Dose-dependent effect
CC[C@H](C)[C@@H](CC(=O)N1CCN(C)CC1)Nc1ccnc2cc(Cl)ccc12,33,168,5.08,7613,6.26,0.2197,Dose-dependent effect
CN1CCN(C(=O)C[C@H](Cc2ccccc2)Nc2ccnc3cc(Cl)ccc23)CC1,19.2,55.3,2.87,5846,5.8,0.1739,Dose-dependent effect
CN1CCN(C(=O)[C@H](CO)Nc2ccnc3cc(Cl)ccc23)CC1,116,925,7.96,1976,5.68,0.3604,Dose-dependent effect
C[C@H](Nc1ccnc2cc(Cl)ccc12)C(=O)NCCN1CCCCC1,64.1,> 500,>7.8,3025,5.73,0.2166,Dose-dependent effect
CC[C@H](C)[C@H](Nc1ccnc2cc(Cl)ccc12)C(=O)N1CCN(C)CC1,83.8,365,4.34,2188,5.72,0.2295,Dose-dependent effect
CN1CCN(C(=O)[C@H](Cc2ccccc2)Nc2ccnc3cc(Cl)ccc23)CC1,109,116,1.06,429,5.11,0.6619,Dose-dependent effect
CC(C)C[C@H](Nc1ccnc2cc(Cl)ccc12)C(=O)N1CCN(C)CC1,60.2,147,2.44,905,5.38,0.2283,Dose-dependent effect
CN1CCN(C(=O)CCCNc2ccnc3cc(Cl)ccc23)CC1,65.1,781,11.99,4432,6.52,0.2023,Dose-dependent effect
CCN(CC)CCNC(=O)[C@H](C)Nc1ccnc2cc(Cl)ccc12,35.4,> 500,>14.13,5834,6.03,0.1531,Dose-dependent effect
CC[C@H](C)[C@H](NC(=O)OC(C)(C)C)C(=O)C=[N+]=[N-],–,168,–,–,–,–,–
C[C@H](O)[C@H](Nc1ccnc2cc(Cl)ccc12)C(=O)N1CCN(C)CC1,142,> 1380,>9.67,1934,6.07,0.3837,Dose-dependent effect
CCN(CC)CCCC(C)Nc1ccnc2cc(Cl)ccc12 (centres undefined) [CHLOROQUINE],–,–,–,–,5.52,0.17,–
CC(C)(C)OC(=O)N[C@@H](Cc1ccccc1)C(=O)C=[N+]=[N-],–,55.3,–,–,–,–,–
CN1CCN(C(=O)CCNc2ccnc3cc(Cl)ccc23)CC1,35.9,398,11.1,6472,6.43,0.3293,Dose-dependent effect
CSCC[C@H](Nc1ccnc2cc(Cl)ccc12)C(=O)N1CCN(C)CC1,58.4,129,2.2,3821,5.04,0.3595,Dose-dependent effect
CC(C)[C@H](Nc1ccnc2cc(Cl)ccc12)C(=O)N1CCN(C)CC1,271,599,2.21,1023,6.39,0.2349,Dose-dependent effect
C[C@H](Nc1ccnc2cc(Cl)ccc12)C(=O)NCCCN(C)C,142,> 500,>3.51,2606,5.34,0.176,Dose-dependent effect
C[C@H](Nc1ccnc2cc(Cl)ccc12)C(=O)N1CCN(c2ccccc2)CC1,> 500,> 500,–,–,5.94,0.2082,Dose-dependent effect
CC(C)[C@H](CC(=O)N1CCN(C)CC1)Nc1ccnc2cc(Cl)ccc12,44.1,324,7.33,6045,5.33,0.2286,Dose-dependent effect
